From ChEMBL document CHEMBL1154186, “Synthesis, kinase inhibitory potencies, and in vitro antiproliferative evaluation of new Pim kinase inhibitors” (J Med Chem, 2009) come the findings set out here.

Structures are written as SMILES.

Test [1] has as its target Glycogen synthase kinase-3 beta (Homo sapiens) (UniProt P49841). As to the kind of experiment: Inhibition of GSK3-beta assessed as residual enzyme activity at 10 uM relative to untreated control. The gist of the method: (§1)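 Radiometric filter-binding assay at 21 °C for 30 min. Mix: 50 mM Tris/HCl pH 7.5, 0.1 mM EGTA, 0.1% 2-mercaptoethanol, 10 mM Mg acetate and [γ-33P]ATP (800 cpm/pmol) at 5 µM. Stopped with orthophosphoric acid and spotted on P81. Compound at 10 µM; activity given as % remaining versus no-inhibitor control, duplicates. Kinases human full-length unless noted.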

Test [2] deals with Mitogen-activated protein kinase 10 (Homo sapiens) (UniProt P53779). As to the kind of experiment: Inhibition of JNK3 assessed as residual enzyme activity at 10 uM relative to untreated control. The method in brief:
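Assayed with [γ-33P]ATP at 50 µM and 10 mM Mg acetate in 50 mM Tris/HCl pH 7.5, 0.1 mM EGTA, 0.1% 2-mercaptoethanol, 30 min, 21 °C. Phosphoric acid stop, P81 filter capture. ERK2 and Lck are mouse; AMPK is rat. 10 µM compound; % activity remaining relative to control without inhibitor, duplicates.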

Test [3] has as its target T1, Inhibitor of nuclear factor kappa-B kinase subunit beta (Homo sapiens) (UniProt O14920).
T1 sequence (whole entry): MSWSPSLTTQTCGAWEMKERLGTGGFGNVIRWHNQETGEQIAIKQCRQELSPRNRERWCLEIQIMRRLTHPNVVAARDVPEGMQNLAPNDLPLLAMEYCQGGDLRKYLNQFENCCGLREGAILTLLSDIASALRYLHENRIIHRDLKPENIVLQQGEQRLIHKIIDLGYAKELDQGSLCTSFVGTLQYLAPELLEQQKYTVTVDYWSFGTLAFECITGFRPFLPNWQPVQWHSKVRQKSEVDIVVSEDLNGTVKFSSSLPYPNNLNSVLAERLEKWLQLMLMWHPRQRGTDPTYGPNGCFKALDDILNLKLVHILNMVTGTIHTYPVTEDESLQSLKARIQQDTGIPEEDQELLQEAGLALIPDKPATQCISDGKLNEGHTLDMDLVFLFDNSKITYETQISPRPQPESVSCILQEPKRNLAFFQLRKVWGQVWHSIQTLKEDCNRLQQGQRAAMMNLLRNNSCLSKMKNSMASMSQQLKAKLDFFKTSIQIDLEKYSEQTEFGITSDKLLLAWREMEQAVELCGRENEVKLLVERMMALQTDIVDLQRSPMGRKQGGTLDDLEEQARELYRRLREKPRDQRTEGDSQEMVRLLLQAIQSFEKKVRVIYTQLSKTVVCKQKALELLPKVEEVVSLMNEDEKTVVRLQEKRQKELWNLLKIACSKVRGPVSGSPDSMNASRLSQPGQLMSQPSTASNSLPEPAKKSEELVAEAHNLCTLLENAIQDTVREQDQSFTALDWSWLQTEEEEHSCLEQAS
As to the kind of experiment: Inhibition of IKK-beta assessed as residual enzyme activity at 10 uM relative to untreated control. The gist of the method:
as §1

For test [4], the target named is T2, Eukaryotic elongation factor 2 kinase (Homo sapiens) (UniProt O00418).
T2 sequence (whole entry): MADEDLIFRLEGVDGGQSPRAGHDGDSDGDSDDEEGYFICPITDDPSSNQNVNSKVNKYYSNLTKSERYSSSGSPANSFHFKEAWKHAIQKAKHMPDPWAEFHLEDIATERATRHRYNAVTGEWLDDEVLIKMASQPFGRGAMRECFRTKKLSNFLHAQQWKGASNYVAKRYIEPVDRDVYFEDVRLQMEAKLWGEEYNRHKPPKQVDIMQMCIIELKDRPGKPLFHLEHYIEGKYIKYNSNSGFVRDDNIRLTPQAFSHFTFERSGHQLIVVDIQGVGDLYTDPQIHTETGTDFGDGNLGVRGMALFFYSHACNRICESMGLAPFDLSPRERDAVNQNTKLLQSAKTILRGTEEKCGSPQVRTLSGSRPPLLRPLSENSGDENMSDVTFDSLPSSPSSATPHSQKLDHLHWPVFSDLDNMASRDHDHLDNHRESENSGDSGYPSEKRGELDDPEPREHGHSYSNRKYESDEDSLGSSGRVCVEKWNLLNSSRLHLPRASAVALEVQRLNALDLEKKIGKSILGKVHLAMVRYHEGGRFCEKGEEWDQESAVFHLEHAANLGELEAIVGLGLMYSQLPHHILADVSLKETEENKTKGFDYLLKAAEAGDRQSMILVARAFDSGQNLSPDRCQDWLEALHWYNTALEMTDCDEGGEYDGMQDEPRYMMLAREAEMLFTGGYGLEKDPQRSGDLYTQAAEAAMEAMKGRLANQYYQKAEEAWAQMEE
As to the kind of experiment: Inhibition of EF2K assessed as residual enzyme activity at 10 uM relative to untreated control.

The target in test [5] is Ribosomal protein S6 kinase alpha-3 (Homo sapiens) (UniProt P51812). As to the kind of experiment: Inhibition of RSK2 assessed as residual enzyme activity at 10 uM relative to untreated control.
Chain of Ribosomal protein S6 kinase alpha-3 (Homo sapiens) (P51812 whole entry): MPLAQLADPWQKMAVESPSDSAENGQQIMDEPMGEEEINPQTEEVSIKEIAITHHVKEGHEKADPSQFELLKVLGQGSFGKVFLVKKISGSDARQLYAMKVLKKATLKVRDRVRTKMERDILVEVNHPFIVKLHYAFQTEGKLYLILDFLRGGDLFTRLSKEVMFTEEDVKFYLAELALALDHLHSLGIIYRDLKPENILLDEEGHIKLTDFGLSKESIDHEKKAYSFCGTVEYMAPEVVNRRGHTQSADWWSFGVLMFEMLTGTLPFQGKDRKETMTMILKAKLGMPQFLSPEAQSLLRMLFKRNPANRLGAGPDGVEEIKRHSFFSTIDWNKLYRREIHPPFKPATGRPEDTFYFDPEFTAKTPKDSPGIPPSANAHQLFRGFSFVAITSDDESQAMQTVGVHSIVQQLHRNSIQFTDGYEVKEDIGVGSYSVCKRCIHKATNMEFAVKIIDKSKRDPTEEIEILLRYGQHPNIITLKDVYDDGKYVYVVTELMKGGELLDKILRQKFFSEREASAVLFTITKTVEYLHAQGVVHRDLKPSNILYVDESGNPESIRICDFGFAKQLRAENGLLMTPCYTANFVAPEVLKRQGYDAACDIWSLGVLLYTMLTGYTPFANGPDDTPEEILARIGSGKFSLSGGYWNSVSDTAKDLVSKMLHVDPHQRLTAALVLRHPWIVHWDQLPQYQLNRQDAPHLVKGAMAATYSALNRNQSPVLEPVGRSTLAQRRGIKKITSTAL
Test [6] has as its target SRSF protein kinase 1 (Homo sapiens) (UniProt Q96SB4). As to the kind of experiment: Inhibition of SRPK1 assessed as residual enzyme activity at 10 uM relative to untreated control.
Test [7] is described as follows: Inhibition of PKA assessed as residual enzyme activity at 10 uM relative to untreated control. The method in brief:
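PKA (5-20 m-units) was assayed in 8 mM Mops pH 7.5 and 0.2 mM EDTA, with LRRASLG at 300 µM and [γ-33P]ATP at 20 µM plus 10 mM Mg acetate, 30 min at 21 °C, then P81 filter capture. Compound at 10 µM; % residual activity versus uninhibited control, duplicates.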

The test system of another test is RSK1 (Rattus norvegicus). As to the kind of experiment: Inhibition of RSK1 assessed as residual enzyme activity at 10 uM relative to untreated control.
Test [8] concerns MKK1 (Oryctolagus cuniculus). As to the kind of experiment: Inhibition of MKK1 assessed as residual enzyme activity at 10 uM relative to untreated control.
Test [9] concerns the target Serine/threonine-protein kinase Chk2 (Homo sapiens) (UniProt O96017). As to the kind of experiment: Inhibition of CHK2 assessed as residual enzyme activity at 10 uM relative to untreated control. The method in brief: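 Kinases of human origin, except CK1δ, which is rat. Run in 50 mM Tris/HCl pH 7.5, 0.1 mM EGTA, 0.1% 2-mercaptoethanol and 10 mM Mg acetate, with [γ-33P]ATP at 20 µM, 30 min at 21 °C. Acid-stopped and captured on P81 filters. Compound tested at 10 µM; residual % of uninhibited control, duplicate determinations.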

Chain of SRSF protein kinase 1 (Homo sapiens) (Q96SB4 whole entry): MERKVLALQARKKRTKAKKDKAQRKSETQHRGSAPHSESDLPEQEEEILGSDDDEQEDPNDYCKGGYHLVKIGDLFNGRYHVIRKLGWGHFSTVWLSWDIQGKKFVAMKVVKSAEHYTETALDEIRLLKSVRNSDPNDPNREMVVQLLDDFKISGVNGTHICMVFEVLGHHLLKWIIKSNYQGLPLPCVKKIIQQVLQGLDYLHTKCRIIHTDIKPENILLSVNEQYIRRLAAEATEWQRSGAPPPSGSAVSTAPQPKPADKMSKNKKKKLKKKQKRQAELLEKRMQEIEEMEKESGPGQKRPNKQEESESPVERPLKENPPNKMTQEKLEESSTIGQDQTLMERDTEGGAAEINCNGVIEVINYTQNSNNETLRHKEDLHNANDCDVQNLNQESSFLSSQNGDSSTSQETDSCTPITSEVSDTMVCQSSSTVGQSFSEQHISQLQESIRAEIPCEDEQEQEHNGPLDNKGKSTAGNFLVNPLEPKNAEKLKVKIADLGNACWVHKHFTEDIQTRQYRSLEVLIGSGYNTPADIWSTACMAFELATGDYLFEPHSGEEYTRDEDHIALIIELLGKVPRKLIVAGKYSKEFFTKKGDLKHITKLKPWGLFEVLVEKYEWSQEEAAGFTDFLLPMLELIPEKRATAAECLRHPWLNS
Chain of Mitogen-activated protein kinase 10 (Homo sapiens) (P53779 whole entry): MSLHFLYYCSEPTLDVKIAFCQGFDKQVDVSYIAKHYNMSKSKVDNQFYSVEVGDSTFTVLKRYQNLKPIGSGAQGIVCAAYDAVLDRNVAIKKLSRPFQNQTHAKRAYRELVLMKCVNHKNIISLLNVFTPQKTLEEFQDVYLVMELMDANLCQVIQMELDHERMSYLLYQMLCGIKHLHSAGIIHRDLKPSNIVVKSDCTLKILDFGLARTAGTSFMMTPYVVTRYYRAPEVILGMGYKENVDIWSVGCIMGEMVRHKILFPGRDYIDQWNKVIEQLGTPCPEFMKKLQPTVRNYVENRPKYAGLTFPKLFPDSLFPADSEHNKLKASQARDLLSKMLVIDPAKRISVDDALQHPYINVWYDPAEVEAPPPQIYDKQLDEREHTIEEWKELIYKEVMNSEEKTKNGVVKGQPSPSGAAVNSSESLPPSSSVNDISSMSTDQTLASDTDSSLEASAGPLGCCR
Chain of Glycogen synthase kinase-3 beta (Homo sapiens) (P49841 whole entry, looked up): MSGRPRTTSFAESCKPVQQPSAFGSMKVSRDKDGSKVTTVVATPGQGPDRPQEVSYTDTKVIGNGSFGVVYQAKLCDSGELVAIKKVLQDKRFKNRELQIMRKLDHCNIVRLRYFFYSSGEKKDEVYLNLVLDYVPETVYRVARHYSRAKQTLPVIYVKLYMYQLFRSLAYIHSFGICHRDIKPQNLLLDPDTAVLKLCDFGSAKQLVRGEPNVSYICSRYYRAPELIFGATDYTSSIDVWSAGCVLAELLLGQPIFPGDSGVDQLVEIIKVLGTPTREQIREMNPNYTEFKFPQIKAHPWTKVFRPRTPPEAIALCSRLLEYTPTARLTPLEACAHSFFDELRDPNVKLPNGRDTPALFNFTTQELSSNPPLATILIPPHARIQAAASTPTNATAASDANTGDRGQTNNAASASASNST
Chain of Serine/threonine-protein kinase Chk2 (Homo sapiens) (O96017 whole entry): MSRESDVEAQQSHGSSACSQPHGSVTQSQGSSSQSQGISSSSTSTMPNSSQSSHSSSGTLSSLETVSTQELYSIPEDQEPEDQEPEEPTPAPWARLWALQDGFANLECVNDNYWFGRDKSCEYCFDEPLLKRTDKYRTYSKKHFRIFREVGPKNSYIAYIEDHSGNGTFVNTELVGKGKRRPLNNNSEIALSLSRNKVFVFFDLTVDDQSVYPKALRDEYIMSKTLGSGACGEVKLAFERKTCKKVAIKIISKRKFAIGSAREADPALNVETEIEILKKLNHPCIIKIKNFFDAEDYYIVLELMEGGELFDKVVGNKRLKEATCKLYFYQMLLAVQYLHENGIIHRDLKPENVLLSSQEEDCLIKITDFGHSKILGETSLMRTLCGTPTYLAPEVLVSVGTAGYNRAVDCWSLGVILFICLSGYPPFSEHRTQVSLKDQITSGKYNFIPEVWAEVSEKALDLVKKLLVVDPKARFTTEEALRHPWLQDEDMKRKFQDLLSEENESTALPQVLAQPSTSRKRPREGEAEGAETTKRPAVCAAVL

Regarding `O=Cc1c[nH]c2c1ccc1c3ccccc3[nH]c12`, the Activity came to 88% in test [1]; 113% in test [2]; 71% in test [3]; 90% in test [4]; 77% in test [5]; 84% in [6]. In [7], the Activity worked out at 60%.
As for `c1ccc2c(c1)[nH]c1c3cc[nH]c3ccc21`, the Activity in test [1] was 102%; in test [2] it was 111%; in [3], 110%; with RSK1 (Rattus norvegicus), 99%; in test [8], 75%; in test [9], 73%. Besides, the Activity stood at 92% in test [4], 107% in test [5], 94% in [6] and 96% in [7].
Consider `O=Cc1c[nH]c2ccc3c4ccccc4[nH]c3c12`, for which the Activity in test [1] was 96%; in test [2], 96%; in [3], 108%; with RSK1 (Rattus norvegicus), 120%; in [8] it was 104%; in test [9] it was 89%. Moreover, the Activity stood at 105% in test [4], 78% in [5], 93% in [6] and 83% in test [7].
Regarding `c1ccc2c(c1)[nH]c1c2ccc2cc[nH]c21`, the Activity came to 111% in [1]; 108% in test [2]; 106% in test [3]; 105% in the test on RSK1 (Rattus norvegicus); 87% in test [8]; 58% in [9]. The Activity in test [4] was found to be 101%; in test [5] it was 99%; in test [6] it was 90%; in test [7], 95%.
